Bioassay records deposited in PubChem BioAssay by The Scripps Research Institute Molecular Screening Center.
MsrA act = bovine MsrA enzyme activators, primary screen, biochemical, absorbance, HTS; AID 602163, 2012; actives 0.3% (n = 360,000); Methionine sulfoxide reductase A (Bos taurus); activation, % at 10.6 µM; purified bovine MsrA, absorbance read-out; in the data active means activation above about 7.5%;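 further: 0% = vehicle and 100% = reference activator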
proCasp7 act = procaspase-7 activators, primary screen, counter-screen for procaspase-3 activator project, biochemical, absorbance, HTS, human | Caspase-7 (Homo sapiens), P55210 | recombinant procaspase-7, Ac-DEVD-pNA absorbance 405 nm; D23A/D198A/D206A triple mutant, cannot self-cleave; scale: DMSO 0, 5 µM enzyme 100 | activation, % at 8.5 µM | actives 0.093% (n = 330,000);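 active means percent activation above the screen-wide mean plus 3 SD, cut at about 25% in these data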
Target sequence (P55210 whole entry D23A/D198A/D206A): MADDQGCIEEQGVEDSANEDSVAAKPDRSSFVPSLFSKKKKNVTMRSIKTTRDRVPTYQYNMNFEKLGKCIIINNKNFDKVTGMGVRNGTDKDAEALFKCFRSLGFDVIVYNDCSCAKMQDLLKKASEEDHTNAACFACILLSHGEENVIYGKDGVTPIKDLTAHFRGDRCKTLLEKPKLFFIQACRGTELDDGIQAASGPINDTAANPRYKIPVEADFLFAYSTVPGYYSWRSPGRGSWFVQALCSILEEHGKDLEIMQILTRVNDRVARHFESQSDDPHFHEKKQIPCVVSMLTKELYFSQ
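Assay system: Uncleavable procaspase-7 mutant enzyme; Input: 2 µM procaspase-7 mutant as dispensed; Also added: DEVD-pNA substrate; Medium: Zinc-free HEPES pH 7.4 with 300 mM NaCl, 0.01% Triton X-100; Timing: 1 h compound preincubation, 2 h substrate cleavage, 25 °C; Measured by: Epi-absorbance of released pNA at 405 nm, two timepoints.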
proCasp3 act = activators of human procaspase-3 D3A mutant, primary screen, biochemical, absorbance, PC-3 D3A mutant, single concentration; actives 0.11% (n = 330,000); recombinant procaspase-3 D3A, Ac-DEVD-pNA absorbance 405 nm; activation, % at 8.5 µM; Caspase-3 (Homo sapiens), P42574;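 active means activation above the mean of all tested compounds plus 3 SD, cut at about 21% in these data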;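 further: 0% = DMSO alone and 100% = DMSO wells spiked with extra 5 µM PC-3 D3A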
Target sequence (P42574 whole entry D9A/D28A/D175A): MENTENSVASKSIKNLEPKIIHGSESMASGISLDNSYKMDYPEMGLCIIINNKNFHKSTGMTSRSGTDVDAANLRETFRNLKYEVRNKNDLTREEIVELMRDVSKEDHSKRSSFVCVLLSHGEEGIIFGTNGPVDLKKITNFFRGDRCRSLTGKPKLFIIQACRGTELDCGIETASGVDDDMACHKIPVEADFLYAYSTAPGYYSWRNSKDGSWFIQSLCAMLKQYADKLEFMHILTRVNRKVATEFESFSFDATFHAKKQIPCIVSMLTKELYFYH
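Compound: 8.5 µM single point, 0.8% DMSO / Material: Autoprocessing-dead procaspase-3 D3A mutant enzyme / Timing: 1 h preincubation plus 2 h reaction at 25 °C / Medium: Zinc-free HEPES/NaCl buffer with 0.01% Triton X-100 at pH 7.4 / Technique: 405 nm absorbance of p-nitroaniline, reads at 0 and 120 min / Repeats: one well per compound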
MsrA inh = bovine MsrA enzyme inhibitors, primary screen, biochemical, absorbance, HTS. Methionine sulfoxide reductase A (Bos taurus). purified bovine MsrA, absorbance read-out. inhibition, % at 15.5 µM. actives 0.75% (n = 360,000). AID 651718, 2012;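 further: 0% = vehicle wells with enzyme and 100% = reference inhibitor wells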
MsrA inh confirm = bovine MsrA inhibitors, retest, confirmation, biochemical, absorbance, HTS | actives 41% (n = 2,300) | shares compounds with MsrA inh | purified bovine MsrA, absorbance read-out | inhibition, % at 15.5 µM;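 further: coupled to thioredoxin reductase with NADPH and selenocystamine and DMSO as substrate; 0% = vehicle only and 100% = full effect of reference inhibitor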
* hit, by the source's call; . = no result shown. Most compounds without a hit are left out; they make up all but 1.2% or so of the library. Unless noted, no stated cut-off is given here; in the data, active means inhibition above about 4.5%; inactive means the rest.

SMILES | MsrA act | proCasp7 act | proCasp3 act | MsrA inh | MsrA inh confirm
COc1cc(/C=N/NC(=O)C(=O)Nc2ccccn2)ccc1O | -4 | -5 | 6 | 5.3* | 5.0*
NS(=O)(=O)c1ccc(NC(=O)/C=C/c2cccc(Cl)c2)cc1 | -3 | 2 | 10 | 1 | .
N#C/C(=C\c1ccc(O)c([N+](=O)[O-])c1)C(=O)NCc1ccccc1 | -4 | -7 | -9 | 5.5* | 2
N#C/C(=C\c1ccc(O)c(Br)c1)C(=O)NCc1ccccc1 | -3 | -8 | -6 | -1 | .
C[C@@H]1CN([C@H](C)CO)C(=O)c2cc(NS(=O)(=O)c3ccccc3)ccc2O[C@@H](C)CCCCO[C@@H]1CN(C)Cc1ccc(Cl)c(Cl)c1 | . | . | . | 3 | .
COc1ccc(OC)c(/C=N/N=C(\N)c2nonc2N)c1 | -2 | 3 | 5 | 2 | .
Cc1ccsc1/C=N/NC(=O)c1ccccn1 | -3 | -1 | 8 | 5.7* | 4
Oc1ccc(C=NNC(=S)Nc2cccnc2)nc1 | -3 | . | . | 7.0* | 5.5*
O=C(/C=C(\Nc1cc(Cl)c(F)c(Cl)c1)c1ccccc1)c1ccccc1 | . | . | . | 1 | .
COCC(C)NC(=O)CCSc1nc(-c2ccc(OC)cc2)cc(C(F)(F)F)n1 (stereo not given) | 3 | -6 | 0 | 5.0* | 2
Cc1ccc2nc(-c3ccc(NS(=O)(=O)c4ccc(F)c(F)c4)cc3)sc2c1 | -7 | 16 | -4 | 3 | .
Cn1cc(/C=C(\NC(=O)c2ccccc2Cl)C(=O)N2CCOCC2)c2ccccc21 | -8 | -7 | 14 | 6.3* | 4
CC(C)(C)C(=O)Nc1ccc(F)cc1[N+](=O)[O-] | -3 | 1 | 9 | 6.3* | 7.5*
Cc1[nH]c2ccccc2c1/C=N/NC(=O)c1cc(-c2cccs2)[nH]n1 | -10 | 1 | 1 | 4.7* | 3
Cc1ccc(C(=O)Nc2nc3ccc(S(C)(=O)=O)cc3s2)o1 | 0 | 4 | 6 | 4 | .
COc1ccc(C(=O)N/C(=C/c2cccs2)c2nc3ccccc3[nH]2)cc1OC | -5 | 6 | 2 | 5.3* | 4
CCOc1cc(/C=N/NC(=O)c2cccs2)ccc1OC(=O)N1CCOCC1 | -5 | -2 | -9 | 4.8* | 2
CCOC(=O)Cc1csc(NC(=O)/C=C/c2ccco2)n1 | -7 | -8 | 5 | 7.8* | 4.6*
CCOC(=O)CSC1=NC(=O)/C(=C\c2ccc(OC(C)=O)cc2)S1 | -3 | -10 | -6 | 5.4* | 2
COC(=O)[C@]12C[C@H](CC(=O)NCCCCc3ccccc3)C(=O)N(Cc3ccccc3)C1=C[C@H](C(C)C)O[C@@H]2C1CC1 | . | . | . | 0 | .
O=C(N/N=C/c1cc(Br)c(O)c(Br)c1)c1cccnc1 | -4 | 21 | -2 | 4 | .
COCCCNC(=O)C(=O)N/N=C/c1cc2c(cc1Br)OCO2 | -3 | 0 | -4 | 5.0* | 3
O=C(NCCN1CCC(n2c(=O)[nH]c3cc(Cl)ccc32)CC1)c1ccc(F)cc1 | . | . | . | 0 | .
C[C@@H]1COc2cccc(N3CCCC3)c2S(=O)(=O)N1 | . | . | . | 0 | .
C[C@@H]1CCCCO[C@@H](CN(C)C(=O)Nc2ccc(C(F)(F)F)cc2)[C@@H](C)CN([C@H](C)CO)C(=O)c2cc(NS(=O)(=O)c3ccc(Cl)cc3)ccc2O1 | . | . | . | 0 | .
SMILES | MsrA act | proCasp7 act | proCasp3 act | MsrA inh | MsrA inh confirm
CCN(CCCNC(=O)C1CCC(=O)N1C1CCCC1)c1cccc(C)c1 (stereo not given) | 0 | 2 | 0 | 0 | .
COCc1c(C(=O)N/N=C/c2ccc(C)o2)nnn1-c1nonc1N | -1 | 1 | 1 | 6.6* | 5
O=C(O)CCSc1ccc([N+](=O)[O-])cc1[N+](=O)[O-] | -12 | 4 | -3 | 5.4* | 3
CN[C@H]1C[C@H]2c3[nH]c4c(-c5ccc6c(c5)OCO6)cccc4c3CCN2C(=O)[C@H]1[C@H](C)O | . | . | . | 0 | .
C#CCNC(=O)C[C@H]1C[C@@]2(C(=O)OC)C(=C[C@H](C(C)(C)C)O[C@@H]2C)N(Cc2ccccc2)C1=O | . | . | . | 1 | .
Cc1ccc(C(=O)N/N=C/c2ccc3c(c2)OCO3)o1 | -7 | -7 | 6 | 5.8* | 5.7*
CCCS(=O)(=O)c1c(S(=O)(=O)CCC)c2cnccn2c1C(=O)c1ccc(OC)cc1 | -5 | -2 | -8 | 0 | .
O=C1c2cccc3cc([N+](=O)[O-])cc(c23)C(=O)N1/N=C/c1ccc(O)cc1O | -5 | 3 | -9 | 4.7* | 2
CCOc1cc(/C=N\NC(=O)c2ccc(C)nc2)cc([N+](=O)[O-])c1O | -3 | -19 | 3 | 8.0* | 6.4*
BrC(/C=N/Nc1nc(N2CCOCC2)nc(N2CCOCC2)n1)=C/c1ccccc1 | -2 | 10 | -2 | 5.5* | 4
CC(C)(C)c1ccc(/C=N/NC(=S)NCc2ccccc2)cc1 | -13 | 3 | 7 | 0 | .
COc1cc(C(=O)N/N=C/c2sc(N3CCOCC3)nc2-c2ccccc2)cc(OC)c1OC | -5 | 1 | 5 | 6.6* | 3
N#Cc1c2c(c(Nc3ccc(F)cc3)n3c1nc1ccccc13)CCCC2 | -3 | . | . | 0 | .
C[C@@H]1ON(C)[C@H]2C[C@H]3c4[nH]c5cccc(-c6ccc7c(c6)OCO7)c5c4CCN3C(=O)[C@@H]12 | . | . | . | 0 | .
COc1cc(/C=N/NC(=S)NCCN2CCOCC2)ccc1O | -5 | -3 | -10 | 7.4* | 5.2*
Cc1nn(C)c(C)c1/C=C/C(=O)O | -5 | 8 | -3 | -1 | .
O=C(O)c1ccc(-c2nc3ccccc3s2)o1 | -4 | -7 | 5 | 5.2* | 4
COc1ccccc1CCn1cnc(-c2ccc(Br)cc2)c1CC(C)C | . | . | . | 0 | .
Cc1ccc(OCC(=O)N/N=C/C=C/c2ccco2)cc1 | -11 | -22 | -21 | 4.7* | 2
COC(=O)[C@H](Cc1ccccc1)N1CC=CS1(=O)=O | . | . | . | 0 | .
Cc1cc(C(=O)N/N=C/c2sc(N3CCOCC3)nc2-c2ccccc2)c(C)o1 | -2 | 1 | -2 | 17* | 6.7*
Cc1c(C(=O)N/N=C/c2ccc(O)cc2)sc(=S)n1C | -6 | 8 | 8 | 5.8* | 4.8*
O=C(C(=O)N1CCC(CNS(=O)(=O)c2cccc(C(F)(F)F)c2)CC1)c1cc2ccccc2o1 | . | . | . | 1 | .
Oc1ccc(/C=N/Nc2ncc(Br)cn2)c(O)c1 | -4 | 0 | 4 | 6.0* | 5.2*
